S100A4 inh HTS: S100A4-myosin IIA interaction inhibition; hit rate 0.14% among 360,000; inhibition, % at 10.7 µM; S100A4/TAMRA-MyoIIA peptide fluorescence polarization; AID 652163;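 active = mean inhibition of at least 70% across replicates, with every replicate also reaching that level; inconclusive = mean inhibition reaches 70% but some replicates fall short; inactive = mean inhibition below 70%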
Target sequence (P26447 whole entry, looked up): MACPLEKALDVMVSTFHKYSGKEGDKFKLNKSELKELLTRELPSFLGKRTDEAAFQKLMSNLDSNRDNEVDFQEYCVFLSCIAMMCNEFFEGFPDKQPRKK
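Test system – S100A4 monomer (human) · Compound – single-point compound testing · Schedule – 5 min incubation before reading · Probe or stimulus – TAMRA-labelled myosin IIA heavy-chain peptide probe, 5 nM · Benchmarks – neutral control DMSO, positive control TFP · Medium – Calcium-containing HEPES buffer, pH 7.2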
AF4-AF9 inh: blocks AF4 peptide binding to human AF9; AID 651704; AlphaScreen, biotin-AF4 peptide binding to FLAG-AF9; inhibition, % at 10 µM; hit rate 0.47% among 350,000;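 active = every replicate reaching a set inhibition limit, whatever the replicate mean, cut at about 25% in these data; inconclusive = mean inhibition reaches that limit but some replicates miss it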;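 note: 0% = plate neutral control median and 100% = total signal loss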
SIRT5 inh: sirtuin-5 (human) deacylase inhibition. Purified SirT5, succinyl-peptide AMC, trypsin-coupled fluorescence. inhibition, % at 15 µM. hit rate 1.1% among 330,000; in the data active = inhibition above about 15%; inconclusive = no clear call, values can overlap the other calls
Target sequence (Q9NXA8 whole entry, looked up): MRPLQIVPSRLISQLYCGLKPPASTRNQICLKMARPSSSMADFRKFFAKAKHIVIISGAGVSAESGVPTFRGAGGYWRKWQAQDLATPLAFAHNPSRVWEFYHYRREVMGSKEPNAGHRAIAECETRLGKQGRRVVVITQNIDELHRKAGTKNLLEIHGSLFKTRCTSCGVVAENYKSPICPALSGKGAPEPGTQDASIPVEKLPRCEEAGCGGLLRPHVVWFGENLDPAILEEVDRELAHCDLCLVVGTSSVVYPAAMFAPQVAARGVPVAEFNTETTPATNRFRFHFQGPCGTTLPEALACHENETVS
DENV2 CPE rescue: inhibitors of DENV2 cytopathic effect; DENV2-infected cells, cytopathic effect rescue, plate reader; CPE inhibition, % at 9.99 µM; hit rate 1.7% among 350,000; in the data active = CPE inhibition above about 20%, passing the limit was not always enough; inconclusive = no clear call, values can overlap the other calls; tested in BHK-21 cells;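 note: 0% = median of neutral control wells and 100% = median of positive control wells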
CaV13 FRET inh: Primary screen for inhibitors of IQ motif and Ca2+-dependent inactivation inhibitor domain binding in CACNA1D, Förster resonance energy transfer in living cells, …; HEK cells, CFP/YFP FRET ICDI-IQ, plate reader, 10 min; percent FRET-ratio fall versus neutral wells; inhibition, % at 12.3 µM; hit rate 0.098% among 340,000; AID 743397;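 active = mean replicate inhibition of at least 30% and at least 1% of replicates passing that level; inconclusive = only one of the two criteria is met; inactive = neither criterion is met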;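 note: 0% = median of the neutral control wells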
The depositor's hits bear a star; ? = inconclusive; . = not tested or not shown; ! = not active in a repeat. Hits are enriched below; roughly 2.7% of the tested compounds scored in any of these assays.

SMILES	S100A4 inh HTS	AF4-AF9 inh	SIRT5 inh	DENV2 CPE rescue	CaV13 FRET inh
O=S(=O)(c1cccs1)N1CCCCN2[C@@H](CO)[C@H](c3ccc(C4=CCCC4)cc3)[C@@H]2C1	-12.6	-0.4	0.8	11.6	.
O=C(Cn1cnc2ccccc2c1=O)Nc1ccc(S(=O)(=O)N2CCCC2)cc1	2.8	-2.8	16.4*	.	-4.3
Cc1cc(C(=O)Nc2ccc3c(c2)C(=O)N(C)[C@H]2CC[C@@H](CC(=O)NCC(F)(F)F)O[C@H]2CO3)no1	-2.5	0.7	5.0	-7.8	.
COC1=CC(=Cc2c(N)n3nc(CC(=O)N4CCCCC4)sc3nc2=O)C=C(OC)C1=O	-5.0	-2.4	32.2*	6.5	-7.4
C[C@@H]1CN([C@@H](C)CO)S(=O)(=O)c2ccc(C#C[C@@H](C)O)cc2O[C@H]1CN(C)C(=O)C1CC1	7.3	-2.6	-0.1	6.9	.
COc1cccc(S(=O)(=O)N[C@H]2C=C[C@H](CC(=O)NCc3ccccc3)O[C@H]2CO)c1	7.7	-2.5	-2.9	-4.7	.
CC(C)NC(=O)N(C)C[C@@H]1Oc2ccc(NS(=O)(=O)c3ccc(Cl)cc3)cc2CC(=O)N([C@H](C)CO)C[C@@H]1C	-3.8	-2.6	-0.3	2.5	.
CCC(=O)N(CC)C[C@@H]1[C@@H](c2ccccc2)[C@H](CO)N1C(C)=O	-13.6	-2.4	1.3	20.4*	.
C#CCN1C=C(C(=O)OCC)C(C)N(Cc2ccccc2I)S1(=O)=O (configuration not stated)	0.3	-5.3	-5.3	74.1*	-5.8
COc1ccc(-c2oc(=O)c3cc(OC)c(OC)cc3c2/C=C/c2cccc([N+](=O)[O-])c2)cc1	6.6	-5.2	.	33.7*	-3.9
CN1CCCCCC1=Nc1ccc([N+](=O)[O-])cc1	-6.3	-3.3	-0.8	5.4	-1.7
Cc1nnc(NC(=O)CSc2nnc(CCNC(=O)c3ccccc3F)n2C)s1	-7.7	42.3*	-14.0	9.9	-2.2
C[C@@H]1CN([C@H](C)CO)C(=O)c2cccc(NC(=O)C3CCOCC3)c2O[C@@H]1CN(C)Cc1ccc2c(c1)OCO2	-3.0	-0.7	.	2.7	.
c1ccc(COCCCn2cc(-c3ccccc3)nn2)cc1	3.3	-18.8	-4.1	45.5*	-9.1
C=CCN1CC(COCCCC)Oc2ccc(Cl)cc2S1(=O)=O (configuration not stated)	-3.4	-5.5	-2.0	-12.0	-5.0
COc1ccc2c3c([nH]c2c1)[C@@H](CO)N(S(C)(=O)=O)CC31CCN(CC2CCCCC2)CC1	-8.3	2.8	-0.2	-1.6	.
O=C(Nc1ccc(Cl)cc1)N[C@H]1CC[C@H](CCNC(=O)c2ccccc2F)O[C@@H]1CO	80.8*	-5.0	-1.6	1.9	.
COc1ccccc1-c1cn(CC[C@@H]2CC[C@H](NC(=O)Cc3ccccn3)[C@@H](CO)O2)nn1	-2.6	0.1	2.7	-4.6	.
CC(=O)N1c2ccc(S(=O)(=O)NCCC(=O)N3CCCC(C)C3)cc2CC1C (configuration not stated)	-0.2	0.8	2.1	35.2*	-16.2
O=C(NCc1ccc2c(c1)OCO2)C(=O)NCC1OCCCN1S(=O)(=O)c1ccccc1 (configuration not stated)	0.9	-1.7	0.4	40.7*	-16.5
C[C@@H]1CN([C@H](C)CO)S(=O)(=O)c2ccc(C3=CCCC3)cc2O[C@@H]1CN(C)C(=O)CC1CC1	-3.1	1.7	-2.0	-7.5	.
O=C(Nc1ccc(Cl)cc1)c1ccc(OCC2CCCO2)cc1 (configuration not stated)	0.4	-2.0	-1.0	-4.9	-5.2
COc1ccc([C@H]2CC(=O)C=C(c3ccc4ccccc4c3)C2)cc1OC	-7.2	11.1	15.1*	7.1	-6.0
CN1c2ccc(-c3ccccc3F)cc2[C@@H]2[C@@H](CCN2C(=O)c2cccc(F)c2)[C@@H]1CO	.	.	.	75.7*	.
Cc1cc(OC(C)C(=O)NCCCN2CCOCC2)ccc1Cl (configuration not stated)	2.4	-1.2	-1.6	-1.3	-5.6
SMILES	S100A4 inh HTS	AF4-AF9 inh	SIRT5 inh	DENV2 CPE rescue	CaV13 FRET inh
COc1ccc(C(C)=O)cc1CSc1nnc(Nc2ccc(C)cc2)s1	-9.8	-10.2	-3.7	47.4*	-4.5
CCCNC(=O)[C@H]1[C@H](CO)[C@H]2Cn3c(cccc3=O)[C@H]2N1C(=O)C1CCC1	15.0	-0.3	6.9	2.1	.
C[C@H]1CN([C@@H](C)CO)S(=O)(=O)c2ccc(-c3ccccc3)cc2O[C@@H]1CN(C)S(=O)(=O)c1ccccc1F	-5.1	0.2	12.9	-5.4	.
COc1ccc2c3c(n(C)c2c1)[C@H](CO)N(C(=O)C1CCCCC1)CC31CCN(C)CC1	.	9.1	.	?	.
COc1ccc(C[C@H]2CCc3cnnn3COC[C@H](c3ccccc3)NC2=O)cc1	2.5	1.9	-0.9	1.2	.
O=C(CCc1ccccc1Cl)NC1CCCN(c2ccc(C(F)(F)F)cn2)C1 (configuration not stated)	178.9*	-7.7	-0.3	-6.7	-6.9
CCCCNc1c(-c2ccc(Sc3ccc(OC)cc3)cc2)nc2cc(C)ccn12	-0.9	-1.2	.	82.1*	-5.6
COC1=C(Nc2ccc(C)cc2)C(=O)c2ccccc2C1=O	-1.6	36.9*	.	?	-5.0
Cc1noc(C)c1S(=O)(=O)N(C)C[C@H]1Oc2ccc(N(C)C)cc2CC(=O)N([C@H](C)CO)C[C@H]1C	129.3*	.	-1.8	-11.9	.
Cc1ccc(S(=O)(=O)Nc2ccc3c(c2)C(=O)N([C@H](C)CO)C[C@H](C)[C@@H](CN(C)S(=O)(=O)c2ccccc2)O3)cc1	1.6	0.3	0.0	38.7*	.
CCC(C)[C@H](N)c1cn([C@@H](Cc2cc3ccccc3[nH]2)C(=O)N2CCNCC2)nn1 (some centres not stated)	5.0	29.9*	.	4.2	-5.1
COC(=O)[C@@]12C[C@@H](CC(=O)NCCCN3CCCC3=O)C(=O)N(Cc3ccco3)C1=CCC(C)(C)C2	0.8	.	-0.7	-9.6	-15.3
CCN1[C@@H]2Cn3c(ccc(-c4ccc(F)cc4)c3=O)[C@H]1[C@@H](C(=O)Nc1ccccc1)[C@@H]2CO	-3.8	-3.7	-4.7	1.3	.
CCOc1ccc(-n2c(C)c(C(C)=O)c3cc(OCC(N)=O)ccc32)cc1	-7.4	-1.5	-0.5	32.2*	-2.9
Fc1cccc(CCN2CCNC[C@@H]2Cc2ccccc2)c1	-0.4	6.7	0.4	-5.4	-4.5

Bioassay records as filed in PubChem.
